CHOP inh – CHOP inhibition in unfolded protein response | CHO-K1 CHOP-promoter luciferase, tunicamycin-induced, 15-18 h | inhibition, % at 10 µM | 220,000 compounds, 3.8% hits | AID 2732;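 active = compounds that reduced the stress-induced luciferase reporter signal by more than about 70% of percent inhibition, limit read from the data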;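 note: 0% = tunicamycin plus vehicle and 100% = wells without tunicamycin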
UPR CHOP act – activators of apoptotic arm of unfolded protein response (CHOP); CHO-CHOP luciferase reporter, UPR activation, luminescence; percent of tunicamycin response over DMSO baseline; activation, % at 10 µM; 330,000 compounds, 0.34% hits; AID 449763;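 active = at 10 µM dose, activation of 40% or more, normalized to positive control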;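 note: 100% = tunicamycin at 10 µg/mL and 0% = DMSO alone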
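Evaluation: % reporter activation, DMSO baseline versus tunicamycin full activation; System: CHO-CHOP luciferase reporter cell line; Input: 500 cells/well; Incubation: 6 h compound treatment, 37 °C; Measured by: Steady-Glo luciferase luminescence; Dosing: one dose, 10 µM in 0.5% DMSO; Buffer or medium: F12 medium, 10% FBS; Benchmarks: positive tunicamycin 10 µg/mL, negative DMSO alone.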
UPR XBP1 act – adaptive UPR (XBP1) activation; CHO-XBP1 luciferase reporter, IRE1-XBP1 UPR activation, luminescence; percent of tunicamycin response, DMSO as zero; activation, % at 20 µM; 330,000 compounds, 0.33% hits; AID 463104;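 active = versus positive control, 20 µM dose yields 30% or more activation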;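 note: 100% = tunicamycin at 10 µg/mL and 0% = DMSO only wells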
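incubation = overnight seeding at 37 °C, 6 h compound treatment at 37 °C | assay system = CHO-XBP1 cells stably carrying IRE1-XBP1-driven luciferase reporter | input = 1000 cells per well | detection = luciferase luminescence | dosing = single point, 20 µM final compound, 1% DMSO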
Dynein transport – dynein cargo transport inhibition; 220,000 compounds, 0.47% hits; AID 1381; z-score, hits read low; 3617.4 mouse cells, GR-EGFP nuclear translocation imaging; test concentration mostly 20 µM; stimulated with dexamethasone, 1 µM; hits give low values;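 active = plate z-score of nuclear minus cytoplasmic receptor signal below a set negative limit, without overly bright fluorescence or cell loss, cut at about -3.5 in these data, passing the limit was not always enough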;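 note: z-score of nuclear minus cytoplasmic ring GR-EGFP intensity difference per well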
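Buffer or medium: tet-free medium with charcoal-stripped serum / Also added: dexamethasone agonist, 1.0 µM final, for 30 min / Timing: induction 48 h, compound 1 h, agonist 30 min / Measured by: high-content fluorescence imaging after fixation / Read-out: nuclear-to-cytoplasmic GR-EGFP distribution per well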
L major viab – Leishmania major promastigote growth inhibition | Leishmania major promastigotes, resazurin fluorescence viability | inhibition, % at 10 µM | 200,000 compounds, 9% hits; in the data active = inhibition above about 50%;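 note: promastigotes grown with compound for 44 hours at 28 °C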
T cruzi inh – blocks replication of Trypanosoma cruzi; T. cruzi beta-gal in NIH3T3, luminescence, 90 h; inhibition, % (concentration not given with the values); 300,000 compounds, 1.4% hits; AID 1885;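 active = mean inhibition across valid replicates above about 55%, limit read from the data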;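 note: signal also drops with host cell toxicity which is not excluded here; 0% = plate median of DMSO wells and 100% = zero luminescence signal; higher percent means less beta-gal luminescence so fewer parasites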
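Read-out: Parasite load inhibition, % | Test system: Mouse NIH/3T3 fibroblasts infected with β-gal-expressing T. cruzi Tulahuen C4 | Amount: 5,000 cells/well | Medium: DMEM, 2% fetal bovine serum | Signal: GalScreen β-gal luminescence, detergent lysis, 60 min | Timing: 3 h attach, ≥90 h co-culture | Also added: Tulahuen C4 trypomastigotes, 5000/well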
Starred values were filed as active, the others as inactive; nt = no result shown. Shown is part of a subset that was picked to be rich in hits.

SMILES	CHOP inh	UPR CHOP act	UPR XBP1 act	Dynein transport	L major viab	T cruzi inh
O=C(CCC(=O)c1ccc(F)cc1)NC1CCCN(Cc2ccccc2F)C1 (stereo not drawn)	nt	0	-5	nt	nt	13
Cc1ccc(OCc2ccc(C(=O)Nc3c(C)nn(Cc4c(F)c(F)c(F)c(F)c4F)c3C)o2)c([N+](=O)[O-])c1	60	4	0	1.1	92*	nt
Cc1cc(NC(=O)/C(C#N)=C/c2ccco2)n(-c2ccccc2)n1	14	-2	1	-0.57	-4	2
O=C(Nc1nc(-c2ccc(Cl)s2)cs1)c1cccs1	62	5	13	0.77	7	76*
CCN(C(=O)COC(=O)c1cc(S(=O)(=O)N(C)C)ccc1Cl)C1CCS(=O)(=O)C1 (stereo not drawn)	nt	0	2	nt	nt	-10
COc1cc2[nH]c(=O)c(C(=O)NCCCN3CCCCC3)c(O)c2cc1OC	7	1	-1	-0.085	94*	14
COc1ccc(CN2CCCC(C(=O)N(C)Cc3ccccc3)C2)cc1OC (stereo not drawn)	-8	0	1	-1	86*	38
CCOC(=O)c1cnc2ccc(OCC)cc2c1N(C)Cc1ccccc1	54	0	-1	1.3	98*	33
CC(C)(C)c1ccc(NC(=O)COC(=O)C2(C)CC2(Cl)Cl)cc1 (stereo not drawn)	70*	6	5	-0.28	10	29
Clc1nc2ccccc2cc1/C=N/Nc1nc2ccccc2[nH]1	-32	3	2	0.88	21	-7
O=C(c1ccco1)N(CCCN1CCOCC1)c1nc(-c2ccc(Cl)cc2)cs1	-2	0	-3	0.35	17	67*
COc1cc(OC)cc(C(=O)Nc2ccccc2C(=O)NC2CC2)c1	nt	-2	0	nt	nt	nt
C=C(C)CNC(=O)C1CCC(=O)N(CCCc2ccccc2)C1 (stereo not drawn)	nt	nt	nt	nt	nt	-11
OCc1ccc(O)c2ncccc12	13	1	-2	-0.8	100*	48
O=C1C2ON(c3ccc(Cl)cc3)C(c3ccco3)C2C(=O)N1c1ccccc1 (stereo not drawn)	74*	0	0	-0.7	-7	3
COc1ccc(N=Cc2sc3ccccc3c2Cl)cc1	53	2	-1	-0.49	-3	-6
CCCC/C(=N\NC(=O)c1ccc(Br)o1)c1ccccc1	-4	-2	-2	-0.48	89*	14
COCCCNCCCCOc1c(Cl)cc(C)cc1Br	6	1	-4	2.2	100*	35
COc1ccc(CNC(=O)c2csc(Cc3ccc(Cl)cc3)n2)cc1	72*	-1	0	0.28	-3	10
CS(=O)(=O)c1ccc(Sc2nc3ccccc3[nH]2)c([N+](=O)[O-])c1	14	3	1	-0.77	38	44
Cc1cccc(/N=C/c2c(O)ccc3oc4c(c23)CCCC4)n1	21	3	0	-0.5	91*	-34
CCCNC(=O)c1ccc2c(=O)c(O)c(-c3ccsc3)[nH]c2c1	4	1	2	-0.42	nt	-21
CC1CCN(S(=O)(=O)c2ccc(NC(=O)Cn3nnc(-c4ccccc4F)n3)cc2)CC1	62	1	-2	0.0042	20	69*
O=C(Nc1ccccc1)C1=C[C@H](C2CCCCC2)C[C@H](OCCCCO)O1	nt	5	0	nt	nt	21
COc1ccc(OC)c(/C=C/c2c([N+](=O)[O-])c(=O)n(C)c(=O)n2C)c1	18	1	-2	-0.9	47	3
SMILES	CHOP inh	UPR CHOP act	UPR XBP1 act	Dynein transport	L major viab	T cruzi inh
O=C1NC(=S)S/C1=C/c1ccc(N2CCOCC2)o1	-13	1	-2	0.8	-6	-1
O=C(Cn1cc([N+](=O)[O-])cn1)NCCc1nc2ccccc2[nH]1	21	-1	1	-0.77	3	-4
COc1ccc(C(=O)/C=C/Nc2ccc(S(=O)(=O)Nc3onc(C)c3C)cc2)cc1	11	1	0	-0.37	66*	-1
C=CCNC(=O)/C(C#N)=C\c1cc(Cl)c(OCC)c(OC)c1	-3	-1	-2	-0.93	85*	-9
CSCCC(NC(=O)COc1ccccc1)C(=O)N1CCCCCC1 (stereo not drawn)	nt	0	1	nt	nt	nt
CC(C)(C)c1ccc(C(=O)Nc2ccc(C(=O)NCc3cccnc3)cc2)cc1	nt	6	7	nt	nt	17
CC(=O)c1ccc(N(CC(=O)NC2CCCC2)C(=O)c2csnn2)cc1	nt	1	-6	nt	nt	-2
CCc1ccc2nc(NC(=O)c3ccc(N4C(=O)CCC4=O)cc3)sc2c1	80*	5	-1	-0.58	nt	-7
Cc1cc(C)c2oc(C(=O)Nc3ccc(S(=O)(=O)N4CCC(C)CC4)cc3)cc(=O)c2c1	42	3	-1	0.83	87*	10
Cc1cc(NC(=O)/C=C/C(=O)N(CC(=O)NC2CCCC2)c2cccc3ccccc23)no1	10	-2	-2	-1	96*	-27
CCC1Oc2ccc(C)cc2N(CC(=O)N(Cc2cccnc2)Cc2cccc(F)c2)C1=O (stereo not drawn)	-18	1	0	1.5	93*	59*
CCOc1ccccc1-n1c(SCC(=O)N2CCCc3ccccc32)nnc1-c1cccnc1	10	0	-3	0.2	53*	-8
CCOC(=O)c1cnc2c(N=Nc3cccc(Cl)c3)c(N)nn2c1N	52	nt	nt	-0.37	-6	nt
CN(CC(=O)Nc1ccc(N2CCOCC2)cc1)C(=O)CCNC(=O)c1ccc(Br)cc1	nt	1	4	nt	nt	-8
Fc1ccc(NC(=S)NNc2ncc(C(F)(F)F)cc2Cl)c(F)c1	34	-3	-1	0.17	9	-6
CC(C)C(=O)NC(c1ccco1)c1ccc2cccnc2c1O (stereo not drawn)	nt	17	5	-0.48	100*	50
Cc1ccc2[nH]c(C)c(/C=C/c3cc[n+](C)cc3)c2c1	nt	-1	-3	nt	nt	57*
CCCSc1nsc(NC(=O)CC)n1	-18	1	-1	-0.0099	15	54
COc1ccccc1CNC(=O)C(Cc1c[nH]c2ccccc12)NC(=O)OCc1ccccc1 (stereo not drawn)	42	-2	-1	-0.21	99*	28
O=C(C1CCCN(Cc2cccc(Cl)c2)C1)N1CCCCC1 (stereo not drawn)	nt	0	2	nt	nt	66*
CCCCN(C(=O)c1cccc2c(=O)c(C)c(-c3ccccc3)oc12)c1ccccc1	-9	nt	nt	0.21	73*	39
C[C@@H](C[C@@H](O)[C@H](O)C(C)(C)O)[C@@H]1CC[C@]2(C)C3=CC[C@H]4C(C)(C)C(=O)CC[C@]4(C)[C@H]3CC[C@@]12C	57	5	7	0.057	92*	48
O=C(c1nc2ncccn2n1)N1CCN(c2ccc(F)cc2)CC1	13	-1	-4	-0.52	-9	0
CN(C)CCN(C(=O)c1ccc2c(c1)OCCO2)c1nc2ccc(Cl)cc2s1	-5	1	0	-0.99	0	57*

Bioassay records from PubChem.
